These results are taken from ChEMBL document CHEMBL4699564, “Hit-to-lead optimization and discovery of a potent, and orally bioavailable G protein coupled receptor kinase 2 (GRK2) inhibitor” (Bioorg Med Chem Lett, 2020).

Broadly, the Kd is the concentration at which binding is half-saturated. In general, IC50 refers to the concentration that gives 50% inhibition. In general, Papp A→B refers to the apparent permeability from the apical to the basolateral side of a cell layer. As usually defined, the Tmax is the time from dosing to the highest level. As a reminder, the Cmax is the peak of the concentration-time curve. As usually defined, the bioavailability is the share of a dose that reaches the circulation, judged against a reference dose that is usually intravenous. A low value points to poor availability. The term half-life denotes the time needed for the level to fall by half in the phase considered. High values mean slow decline, low ones rapid decline.

Structures are written as SMILES. Some results are limits rather than exact numbers.

The target in data set [1] is T1, G protein-coupled receptor kinase 5 (Homo sapiens, UniProt P34947). Kind of data set: Binding affinity to GRK5 (unknown origin) by Thermofluor thermal shift assay.
The target of data set [2] is T2, Rhodopsin kinase GRK1 (Homo sapiens, UniProt Q15835).
T2 sequence (Q15835 whole entry): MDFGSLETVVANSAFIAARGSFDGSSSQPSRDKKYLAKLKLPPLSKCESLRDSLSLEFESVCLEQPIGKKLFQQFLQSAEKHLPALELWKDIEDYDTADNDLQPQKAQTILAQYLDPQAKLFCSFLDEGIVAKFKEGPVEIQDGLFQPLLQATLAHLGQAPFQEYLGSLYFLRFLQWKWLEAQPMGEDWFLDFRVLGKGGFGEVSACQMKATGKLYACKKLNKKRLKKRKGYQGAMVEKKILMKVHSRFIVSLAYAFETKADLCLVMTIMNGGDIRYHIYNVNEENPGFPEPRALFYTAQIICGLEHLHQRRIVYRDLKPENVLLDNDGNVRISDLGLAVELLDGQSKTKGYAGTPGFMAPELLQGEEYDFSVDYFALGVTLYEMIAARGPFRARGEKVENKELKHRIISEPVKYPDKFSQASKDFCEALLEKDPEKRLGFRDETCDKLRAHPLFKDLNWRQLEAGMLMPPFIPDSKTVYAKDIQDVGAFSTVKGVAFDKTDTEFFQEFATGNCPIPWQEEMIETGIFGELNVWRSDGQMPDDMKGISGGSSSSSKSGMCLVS
Kind of data set: Binding affinity to GRK1 (unknown origin) by Thermofluor thermal shift assay. In general terms: DSF heats the sample and reads unfolding from a dye or from intrinsic fluorescence.

The target of a further data set is T3, Rhodopsin kinase GRK7 (Homo sapiens, UniProt Q8WTQ7).
T3 sequence (Q8WTQ7 whole entry): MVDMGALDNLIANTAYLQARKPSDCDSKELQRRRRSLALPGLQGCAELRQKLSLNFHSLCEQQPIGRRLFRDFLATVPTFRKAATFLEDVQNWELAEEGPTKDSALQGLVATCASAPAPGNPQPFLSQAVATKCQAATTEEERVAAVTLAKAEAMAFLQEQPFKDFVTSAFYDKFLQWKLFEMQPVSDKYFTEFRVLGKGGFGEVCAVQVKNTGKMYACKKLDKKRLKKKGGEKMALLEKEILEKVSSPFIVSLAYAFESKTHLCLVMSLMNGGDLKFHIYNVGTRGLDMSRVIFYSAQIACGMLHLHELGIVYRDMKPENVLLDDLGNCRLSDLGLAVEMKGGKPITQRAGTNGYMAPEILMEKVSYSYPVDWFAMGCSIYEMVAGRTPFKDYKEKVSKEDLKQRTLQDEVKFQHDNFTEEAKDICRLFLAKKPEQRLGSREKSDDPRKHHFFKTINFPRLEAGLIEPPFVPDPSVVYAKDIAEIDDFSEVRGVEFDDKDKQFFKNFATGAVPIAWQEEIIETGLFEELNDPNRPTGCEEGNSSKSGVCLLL
Kind of data set: Inhibition of human GRK7.

The target in data set [3] is G protein-coupled receptor kinase 6 (Homo sapiens, UniProt P43250). Put plainly: Inhibition of human GRK6.
Data set [4] concerns the target Protein kinase C alpha type (Homo sapiens, UniProt P17252). Put plainly: Inhibition of human PKCalpha.
The target of data set [5] is T1, G protein-coupled receptor kinase 5. Kind of data set: Inhibition of human GRK5.
The next data set addresses T4, Aurora kinase A (Homo sapiens, UniProt O14965).
T4 sequence (O14965 whole entry): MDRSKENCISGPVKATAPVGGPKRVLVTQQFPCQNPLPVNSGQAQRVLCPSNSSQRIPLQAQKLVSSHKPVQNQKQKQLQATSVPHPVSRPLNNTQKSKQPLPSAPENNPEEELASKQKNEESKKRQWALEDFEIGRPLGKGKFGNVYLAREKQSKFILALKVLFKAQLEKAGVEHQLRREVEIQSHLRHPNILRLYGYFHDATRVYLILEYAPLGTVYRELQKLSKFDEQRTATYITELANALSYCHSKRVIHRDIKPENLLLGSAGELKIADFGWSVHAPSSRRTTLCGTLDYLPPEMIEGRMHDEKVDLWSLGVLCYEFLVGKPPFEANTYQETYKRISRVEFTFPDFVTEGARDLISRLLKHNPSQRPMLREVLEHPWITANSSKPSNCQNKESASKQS
Put plainly: Inhibition of human Aurora A.

For data set [6], the target named is Rho-associated protein kinase 1 (Homo sapiens, UniProt Q13464). Kind of data set: Inhibition of human ROCK1.
The target in data set [7] is Protein kinase C beta type (Homo sapiens, UniProt P05771). Put plainly: Inhibition of human PKCbeta1.
Data set [8] has as its target RAC-alpha serine/threonine-protein kinase (Homo sapiens, UniProt P31749). Put plainly: Inhibition of human PKBalpha.
Data set [9] addresses Calcium/calmodulin-dependent protein kinase type II subunit beta (Homo sapiens, UniProt Q13554). Kind of data set: Inhibition of human CaMK2beta.
The target in data set [10] is Ribosomal protein S6 kinase alpha-1 (Homo sapiens, UniProt Q15418). Kind of data set: Inhibition of RSK1 (unknown origin).
A short description of data set [11]: Apparent permeability across apical to basal side in MDCK-MDR1 cells. The class given is ADME, cell-based, Canis lupus familiaris. Conditions: dog.
In data set [12] the target is T2, Rhodopsin kinase GRK1. Kind of data set: Inhibition of human GRK1.
Data set [13] in a line: Inhibition of protein kinase A (unknown origin). Also noted: species or system Homo sapiens.
Data set [14] in a line: Tmax in C57BL mouse at 2 mg/kg, iv or 10 mg/kg, po administered as single dose. It is filed as ADME, organism-based. To be noted: in vivo. The method, boiled down: (§1)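 C57BL mice given a single dose, 2 mg/kg i.v. or 10 mg/kg p.o., both formulated in 20% HPbCD. Plasma concentration–time profiles gave clearance, Vdss, terminal half-lives, Cmax, tmax, oral AUC and bioavailability.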

Data set [15] can be described thus: Cmax in C57BL mouse at 2 mg/kg, iv or 10 mg/kg, po administered as single dose. It is filed as ADME, organism-based. Also noted: dose 10 mg/kg. Conditions: in vivo. The method, boiled down: as §1
Data set [16] can be described thus: Plasma clearance in C57BL mouse at 2 mg/kg, iv or 10 mg/kg, po administered as single dose. It is filed as ADME, organism-based. The method, boiled down: as §1
Data set [17] can be described thus: Oral bioavailability in C57BL mouse at 10 mg/kg administered as single dose. The class given is ADME, organism-based. To be noted: in vivo. The method, boiled down: as §1
Data set [18] in a line: Half life in C57BL mouse at 2 mg/kg, iv administered as single dose. The class given is ADME, organism-based. To be noted: in vivo. The method, boiled down: as §1
Data set [19] can be described thus: Volume of distribution at steady state in C57BL mouse at 2 mg/kg, iv or 10 mg/kg, po administered as single dose. The class given is ADME, organism-based. To be noted: in vivo, read-out: Vdss. The method, boiled down:
as §1

The nature of data set [20]: Half life in C57BL mouse at 10 mg/kg, po administered as single dose. The class given is ADME, organism-based. Conditions: in vivo. The method, boiled down: as §1

T1 sequence (P34947 whole entry): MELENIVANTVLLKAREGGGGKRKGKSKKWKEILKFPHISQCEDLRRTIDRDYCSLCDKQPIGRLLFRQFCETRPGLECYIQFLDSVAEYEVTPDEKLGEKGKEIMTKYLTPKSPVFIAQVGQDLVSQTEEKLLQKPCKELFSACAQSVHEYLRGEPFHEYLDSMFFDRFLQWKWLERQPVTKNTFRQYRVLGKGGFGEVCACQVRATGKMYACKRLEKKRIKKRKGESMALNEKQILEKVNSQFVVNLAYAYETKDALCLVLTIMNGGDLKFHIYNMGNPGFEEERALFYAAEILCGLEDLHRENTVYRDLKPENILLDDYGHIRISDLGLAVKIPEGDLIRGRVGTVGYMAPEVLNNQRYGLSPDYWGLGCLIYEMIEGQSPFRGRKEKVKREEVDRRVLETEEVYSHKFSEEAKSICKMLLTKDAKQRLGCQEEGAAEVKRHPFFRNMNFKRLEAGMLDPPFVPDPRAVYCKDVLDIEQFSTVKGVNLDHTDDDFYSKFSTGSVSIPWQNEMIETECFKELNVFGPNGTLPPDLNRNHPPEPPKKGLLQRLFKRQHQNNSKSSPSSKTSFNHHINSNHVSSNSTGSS
Sequence of G protein-coupled receptor kinase 6 (P43250 whole entry): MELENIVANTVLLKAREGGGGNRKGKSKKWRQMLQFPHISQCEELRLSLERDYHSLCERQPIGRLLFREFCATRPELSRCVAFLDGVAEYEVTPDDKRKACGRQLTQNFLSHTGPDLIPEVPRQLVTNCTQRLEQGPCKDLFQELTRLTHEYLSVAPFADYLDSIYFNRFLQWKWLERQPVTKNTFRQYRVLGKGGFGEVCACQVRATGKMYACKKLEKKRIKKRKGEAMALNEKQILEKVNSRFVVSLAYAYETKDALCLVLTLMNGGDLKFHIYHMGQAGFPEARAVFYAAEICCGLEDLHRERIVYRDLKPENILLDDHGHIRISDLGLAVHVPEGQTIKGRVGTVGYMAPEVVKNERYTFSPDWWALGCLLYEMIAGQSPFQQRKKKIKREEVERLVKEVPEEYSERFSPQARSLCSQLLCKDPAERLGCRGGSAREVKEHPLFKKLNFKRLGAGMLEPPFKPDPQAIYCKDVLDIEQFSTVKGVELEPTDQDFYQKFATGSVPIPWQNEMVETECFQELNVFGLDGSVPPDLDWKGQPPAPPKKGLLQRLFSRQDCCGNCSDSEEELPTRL
Sequence of Protein kinase C beta type (P05771 whole entry): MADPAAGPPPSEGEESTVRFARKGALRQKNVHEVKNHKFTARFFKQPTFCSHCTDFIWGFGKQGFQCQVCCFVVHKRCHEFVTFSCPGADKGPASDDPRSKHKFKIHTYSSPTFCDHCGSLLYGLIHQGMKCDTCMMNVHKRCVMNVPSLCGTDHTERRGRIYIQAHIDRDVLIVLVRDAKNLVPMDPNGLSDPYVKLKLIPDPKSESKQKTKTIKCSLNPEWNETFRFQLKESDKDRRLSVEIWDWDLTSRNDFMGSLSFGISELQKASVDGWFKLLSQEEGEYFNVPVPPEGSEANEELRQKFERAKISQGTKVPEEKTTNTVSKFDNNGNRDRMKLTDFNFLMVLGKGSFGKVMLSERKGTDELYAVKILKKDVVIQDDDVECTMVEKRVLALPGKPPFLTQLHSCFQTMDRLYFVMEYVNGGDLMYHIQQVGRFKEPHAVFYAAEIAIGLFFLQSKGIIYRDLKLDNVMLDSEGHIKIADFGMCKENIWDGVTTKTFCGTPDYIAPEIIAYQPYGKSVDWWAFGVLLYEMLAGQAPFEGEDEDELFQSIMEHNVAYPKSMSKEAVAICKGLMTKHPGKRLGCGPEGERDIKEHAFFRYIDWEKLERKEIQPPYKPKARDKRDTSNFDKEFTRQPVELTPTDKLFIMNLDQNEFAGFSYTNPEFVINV
Sequence of RAC-alpha serine/threonine-protein kinase (P31749 whole entry): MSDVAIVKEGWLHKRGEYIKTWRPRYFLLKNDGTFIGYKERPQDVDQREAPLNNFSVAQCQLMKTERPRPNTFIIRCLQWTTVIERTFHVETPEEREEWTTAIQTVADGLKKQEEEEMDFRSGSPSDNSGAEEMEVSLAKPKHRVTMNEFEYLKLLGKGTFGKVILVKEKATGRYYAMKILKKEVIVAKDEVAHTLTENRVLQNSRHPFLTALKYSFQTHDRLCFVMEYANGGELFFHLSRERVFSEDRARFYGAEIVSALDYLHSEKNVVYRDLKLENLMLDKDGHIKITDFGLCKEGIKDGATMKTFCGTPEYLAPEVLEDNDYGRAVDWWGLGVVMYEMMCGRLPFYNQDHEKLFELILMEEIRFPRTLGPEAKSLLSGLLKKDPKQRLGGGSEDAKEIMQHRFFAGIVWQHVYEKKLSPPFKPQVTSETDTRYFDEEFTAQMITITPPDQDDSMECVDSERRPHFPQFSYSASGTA
Sequence of Ribosomal protein S6 kinase alpha-1 (Q15418 whole entry): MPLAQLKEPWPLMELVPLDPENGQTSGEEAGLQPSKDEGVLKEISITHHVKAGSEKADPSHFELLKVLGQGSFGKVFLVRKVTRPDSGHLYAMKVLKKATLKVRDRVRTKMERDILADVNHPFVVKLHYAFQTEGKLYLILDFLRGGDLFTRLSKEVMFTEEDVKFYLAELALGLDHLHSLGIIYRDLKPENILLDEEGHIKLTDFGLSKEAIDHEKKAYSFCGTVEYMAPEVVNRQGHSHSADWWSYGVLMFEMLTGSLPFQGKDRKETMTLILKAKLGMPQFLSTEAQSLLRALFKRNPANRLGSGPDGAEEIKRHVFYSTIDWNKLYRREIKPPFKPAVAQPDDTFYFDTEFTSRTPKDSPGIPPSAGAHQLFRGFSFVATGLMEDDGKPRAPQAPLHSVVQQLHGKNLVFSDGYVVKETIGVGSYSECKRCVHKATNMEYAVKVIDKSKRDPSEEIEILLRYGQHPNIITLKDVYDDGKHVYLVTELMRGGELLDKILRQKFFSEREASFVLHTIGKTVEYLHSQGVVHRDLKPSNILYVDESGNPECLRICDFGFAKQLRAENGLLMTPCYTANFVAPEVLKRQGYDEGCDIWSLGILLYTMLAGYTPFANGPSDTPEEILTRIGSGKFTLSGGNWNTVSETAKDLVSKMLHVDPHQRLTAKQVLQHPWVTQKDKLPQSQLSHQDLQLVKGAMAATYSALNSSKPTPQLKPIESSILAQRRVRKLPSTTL
Sequence of Calcium/calmodulin-dependent protein kinase type II subunit beta (Q13554 whole entry): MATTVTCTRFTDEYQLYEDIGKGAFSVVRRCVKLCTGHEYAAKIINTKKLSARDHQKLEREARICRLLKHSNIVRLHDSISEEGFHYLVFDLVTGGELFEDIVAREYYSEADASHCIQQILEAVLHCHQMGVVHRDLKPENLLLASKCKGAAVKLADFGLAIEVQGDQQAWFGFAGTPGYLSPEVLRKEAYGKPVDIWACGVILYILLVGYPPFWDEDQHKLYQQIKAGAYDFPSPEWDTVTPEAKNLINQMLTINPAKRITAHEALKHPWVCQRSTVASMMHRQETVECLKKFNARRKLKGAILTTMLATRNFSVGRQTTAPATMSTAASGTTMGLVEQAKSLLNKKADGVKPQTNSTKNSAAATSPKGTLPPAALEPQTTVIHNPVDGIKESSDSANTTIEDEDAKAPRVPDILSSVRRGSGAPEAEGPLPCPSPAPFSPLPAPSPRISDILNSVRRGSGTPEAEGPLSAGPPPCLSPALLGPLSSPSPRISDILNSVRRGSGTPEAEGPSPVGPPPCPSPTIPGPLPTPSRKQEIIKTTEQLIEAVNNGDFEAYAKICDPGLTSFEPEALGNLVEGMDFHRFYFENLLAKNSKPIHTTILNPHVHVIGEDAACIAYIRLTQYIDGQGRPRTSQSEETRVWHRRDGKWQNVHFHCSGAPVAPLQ

On to `O=c1c2cc(-c3cn[nH]c3)ccc2ncn1Cc1ccccc1`, for which the Kd in data set [1] came to 34.3 µM; on Rhodopsin kinase GRK1 [2], 14.5 µM.

Take `O=c1c2cc(-c3ccncc3)ccc2ncn1Cc1ccccc1`: the Kd (in data set [1]; at Rhodopsin kinase GRK1 [2]) was greater than 83.3 µM in each case.

As for `COc1cccc(Cn2cnc3ccc(-c4cn[nH]c4)cc3c2=O)c1`, the IC50 on Rhodopsin kinase GRK7 was 9.14 µM; in data set [3] it was 3.27 µM; in [4] it was greater than 10 µM; in data set [5], 4.5 µM; against Aurora kinase A, 0.011 µM; in data set [6] it was 0.246 µM. Also, the IC50 was 9.07 µM in data set [7]; 1.45 µM in [8]; 3.85 µM in data set [9]; 0.483 µM in data set [10]; greater than 10 µM on Rhodopsin kinase GRK1 [12]; 0.855 µM in [13]. Further, in data set [11], the Papp A→B worked out at 206 nm/s.

As for `COc1cccc(Cn2ncc3ccc(-c4cn[nH]c4)cc3c2=O)c1`, the IC50 on Rhodopsin kinase GRK7 is greater than 10 µM; in [3], greater than 10 µM; in data set [4] it was greater than 10 µM; in data set [5], greater than 10 µM; against Aurora kinase A, 0.137 µM; in data set [6], 1.27 µM. Also, the IC50 was greater than 10 µM in data set [7]; greater than 10 µM in data set [8]; greater than 10 µM in [9]; 3.15 µM in data set [10]; greater than 10 µM against Rhodopsin kinase GRK1 [12]; 4.88 µM in [13]. Also, the Tmax in data set [14] worked out at 0.83 h. In data set [15], this compound registered a Cmax of 4.96 µM. The compound also showed a clearance in data set [16] of 1.75 L/h/kg. This compound displayed a bioavailability in data set [17] of 65.3%. In addition, the Papp A→B in data set [11] was found to be 532 nm/s. The half-life is 1.01 h in [18] and 2.41 h in data set [20]. Moreover, the Vd in data set [19] amounted to 2.01 L/kg.

As for `O=C(NCc1c(F)cccc1F)c1cccc(Cn2cnc3ccc(-c4cn[nH]c4)cc3c2=O)c1`, the Papp A→B in [11] turned out to be 8.5 nm/s.

As for `COc1cc(Cn2cnc3ccc(-c4cn[nH]c4)cc3c2=O)ccc1F`, the Papp A→B in data set [11] is 101 nm/s.

On to `O=c1c2cc(-c3cn[nH]c3)ccc2ncn1Cc1cccc(Oc2ccc(F)cc2)c1`, for which the Papp A→B in [11] came out at 77.3 nm/s.

Consider `O=C(NCc1ccc(F)cc1)c1cccc(Cn2cnc3ccc(-c4cn[nH]c4)cc3c2=O)c1`, for which the Papp A→B in data set [11] amounted to 5.7 nm/s.

On to `O=c1c2cc(-c3cncnc3)ccc2ncn1Cc1ccccc1`, for which the Kd (in data set [1]; at Rhodopsin kinase GRK1 [2]) was greater than 83.3 µM each time.

Consider `O=c1c2cc(-c3cn[nH]c3)ccc2ncn1Cc1cccc(OC(F)F)c1`, for which the Papp A→B in data set [11] amounted to 242 nm/s.

`COc1cccc([C@@H](C)n2cnc3ccc(-c4cn[nH]c4)cc3c2=O)c1`: the Papp A→B in data set [11] turned out to be 378 nm/s.

As for `COc1ccc(Cn2cnc3ccc(-c4cn[nH]c4)cc3c2=O)cc1F`, in data set [11], the Papp A→B was 123 nm/s.

Take `O=C(Nc1ccc(F)cc1)c1cccc(Cn2cnc3ccc(-c4cn[nH]c4)cc3c2=O)c1`: in [11], the Papp A→B was determined as 4.4 nm/s.

In the case of `O=c1c2ccc(-c3cn[nH]c3)cc2ncn1Cc1ccccc1`, the results for the Kd (in [1]; on Rhodopsin kinase GRK1 [2]) were greater than 83.3 µM and 47.6 µM, respectively.

For `O=C(NCc1c(F)cccc1F)c1ccc(Cn2cnc3ccc(-c4cn[nH]c4)cc3c2=O)cc1`, the Papp A→B in [11] came out at 6.6 nm/s.

Consider `O=c1c2cc(-c3ccn[nH]3)ccc2ncn1Cc1ccccc1`, for which the Kd (in [1]; at Rhodopsin kinase GRK1 [2]) was greater than 83.3 µM each time.

Turning to `CNCCC(c1cccc(OC)c1)n1cnc2ccc(-c3cn[nH]c3)cc2c1=O` (racemic), in data set [11], the Papp A→B was less than 3.4 nm/s.
